Data taken from ChEMBL document CHEMBL5705889, “Novel mutant-selective EGFR kinase inhibitors against EGFR T790M” (Nature, 2009).
Calls of active or inactive are those of the source. The rule behind the calls is not given here.

Legend:
cells [1] = assay type: functional, cell-based; conditions: Homo sapiens, NCI-H1819, 72 h
Calu-3 = assay: cells; assay type: functional, cell-based; conditions: Homo sapiens, Calu-3, 72 h
cells [2] = assay type: functional, cell-based; conditions: Homo sapiens, NCI-H1781, 72 h
BaF3 [3] = assay: cells; assay type: functional, cell-based; conditions: Mus musculus, BaF3, 72 h
BaF3 [4] = assay: cells; assay type: functional, cell-based; conditions: Mus musculus, BaF3, 72 h; remark: listed apart in the source
BaF3 [5] = assay: cells; assay type: functional, cell-based; conditions: Mus musculus, BaF3, 72 h; remark: listed apart in the source
[6] = molecular target: T1, Epidermal growth factor receptor (Homo sapiens, UniProt P00533); assay: Inhibition of EGFR phosphorylation in human PC9 Gefitinib-resistant (GR) cells at 0.01 to 1 uM incubated for 16 hrs by immunoblot analysis; assay type: cell-based; conditions: PC9 Gefitinib-resistant (GR) cell, dose 0.01-1 µM
T1 sequence (P00533 whole entry): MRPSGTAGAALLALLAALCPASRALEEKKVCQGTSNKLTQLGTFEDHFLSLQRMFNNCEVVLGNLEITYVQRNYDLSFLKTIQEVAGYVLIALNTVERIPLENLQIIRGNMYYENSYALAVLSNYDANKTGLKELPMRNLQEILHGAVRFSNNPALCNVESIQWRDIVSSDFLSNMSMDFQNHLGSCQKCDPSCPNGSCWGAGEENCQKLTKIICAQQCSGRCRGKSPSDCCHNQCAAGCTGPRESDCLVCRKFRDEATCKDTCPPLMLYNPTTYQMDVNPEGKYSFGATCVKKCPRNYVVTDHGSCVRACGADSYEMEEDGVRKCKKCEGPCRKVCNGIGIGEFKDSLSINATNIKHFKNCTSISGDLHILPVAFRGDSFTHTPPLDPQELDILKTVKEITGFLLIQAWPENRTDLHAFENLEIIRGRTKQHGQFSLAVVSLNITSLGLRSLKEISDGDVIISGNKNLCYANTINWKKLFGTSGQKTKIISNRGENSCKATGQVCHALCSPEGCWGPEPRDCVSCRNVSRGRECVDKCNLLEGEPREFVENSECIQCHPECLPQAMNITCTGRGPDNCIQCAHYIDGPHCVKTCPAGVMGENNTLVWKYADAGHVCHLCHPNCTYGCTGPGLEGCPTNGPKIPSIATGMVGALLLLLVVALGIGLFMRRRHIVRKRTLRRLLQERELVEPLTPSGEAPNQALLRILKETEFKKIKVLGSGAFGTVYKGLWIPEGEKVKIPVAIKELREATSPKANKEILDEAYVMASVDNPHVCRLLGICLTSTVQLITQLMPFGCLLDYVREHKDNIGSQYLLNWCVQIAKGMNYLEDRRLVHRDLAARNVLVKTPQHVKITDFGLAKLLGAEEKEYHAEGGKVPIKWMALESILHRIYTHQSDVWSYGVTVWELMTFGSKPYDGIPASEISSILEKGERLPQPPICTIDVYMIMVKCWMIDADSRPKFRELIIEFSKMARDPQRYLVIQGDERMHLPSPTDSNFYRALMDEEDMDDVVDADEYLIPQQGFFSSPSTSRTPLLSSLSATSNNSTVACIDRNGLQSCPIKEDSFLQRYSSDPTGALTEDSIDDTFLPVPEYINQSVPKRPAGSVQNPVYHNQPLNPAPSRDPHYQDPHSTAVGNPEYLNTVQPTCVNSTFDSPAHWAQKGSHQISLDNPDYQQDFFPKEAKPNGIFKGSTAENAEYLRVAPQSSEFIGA

[7] = molecular target: T2, Mitogen-activated protein kinase; ERK1/ERK2 (Homo sapiens) (UniProt P27361+P28482); assay: Inhibition of ERK1/2 phosphorylation in human PC9 Gefitinib-resistant (GR) cells at 0.01 to 1 uM incubated for 16 hrs by immunoblot analysis; assay type: cell-based; conditions: PC9 Gefitinib-resistant (GR) cell, dose 0.01-1 µM
T2 sequence (P27361 whole entry, looked up): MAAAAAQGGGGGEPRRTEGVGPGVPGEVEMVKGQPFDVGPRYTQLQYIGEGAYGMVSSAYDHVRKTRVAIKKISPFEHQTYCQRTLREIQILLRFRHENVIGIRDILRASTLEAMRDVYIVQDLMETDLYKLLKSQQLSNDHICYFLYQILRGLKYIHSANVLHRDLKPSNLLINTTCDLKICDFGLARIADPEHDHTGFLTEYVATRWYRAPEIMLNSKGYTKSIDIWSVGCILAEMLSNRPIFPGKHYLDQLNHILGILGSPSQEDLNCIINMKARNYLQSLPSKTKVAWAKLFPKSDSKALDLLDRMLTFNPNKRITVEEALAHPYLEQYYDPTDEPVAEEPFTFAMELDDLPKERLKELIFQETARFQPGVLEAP
T2 sequence (P28482 whole entry, looked up): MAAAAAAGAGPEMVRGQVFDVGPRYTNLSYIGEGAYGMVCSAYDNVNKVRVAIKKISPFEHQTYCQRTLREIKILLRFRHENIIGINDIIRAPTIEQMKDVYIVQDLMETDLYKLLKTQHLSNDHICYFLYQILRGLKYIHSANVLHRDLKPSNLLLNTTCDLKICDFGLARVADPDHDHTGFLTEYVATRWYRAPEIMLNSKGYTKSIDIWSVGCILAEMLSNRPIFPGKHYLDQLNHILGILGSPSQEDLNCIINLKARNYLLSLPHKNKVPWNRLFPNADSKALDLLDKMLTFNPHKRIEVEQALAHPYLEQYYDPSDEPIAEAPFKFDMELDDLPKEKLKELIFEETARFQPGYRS

[8] = molecular target: T1, Epidermal growth factor receptor; assay: Inhibition of EGFR phosphorylation in human NCI-H1975 cells at 0.01 to 1 uM incubated for 16 hrs by immunoblot analysis; assay type: cell-based; conditions: dose 0.01-1 µM
[9] = molecular target: T2, Mitogen-activated protein kinase; ERK1/ERK2 (Homo sapiens); assay: Inhibition of ERK1/2 phosphorylation in human NCI-H1975 cells at 0.01 to 1.0 uM incubated for 16 hrs by immunoblot analysis; assay type: cell-based; conditions: dose 0.01-1 µM
[10] = molecular target: ALK tyrosine kinase receptor (Homo sapiens, UniProt Q9UM73); assay: Binding affinity of ALK (unknown origin) assessed as dissociation constant
Chain of ALK tyrosine kinase receptor (Q9UM73 whole entry): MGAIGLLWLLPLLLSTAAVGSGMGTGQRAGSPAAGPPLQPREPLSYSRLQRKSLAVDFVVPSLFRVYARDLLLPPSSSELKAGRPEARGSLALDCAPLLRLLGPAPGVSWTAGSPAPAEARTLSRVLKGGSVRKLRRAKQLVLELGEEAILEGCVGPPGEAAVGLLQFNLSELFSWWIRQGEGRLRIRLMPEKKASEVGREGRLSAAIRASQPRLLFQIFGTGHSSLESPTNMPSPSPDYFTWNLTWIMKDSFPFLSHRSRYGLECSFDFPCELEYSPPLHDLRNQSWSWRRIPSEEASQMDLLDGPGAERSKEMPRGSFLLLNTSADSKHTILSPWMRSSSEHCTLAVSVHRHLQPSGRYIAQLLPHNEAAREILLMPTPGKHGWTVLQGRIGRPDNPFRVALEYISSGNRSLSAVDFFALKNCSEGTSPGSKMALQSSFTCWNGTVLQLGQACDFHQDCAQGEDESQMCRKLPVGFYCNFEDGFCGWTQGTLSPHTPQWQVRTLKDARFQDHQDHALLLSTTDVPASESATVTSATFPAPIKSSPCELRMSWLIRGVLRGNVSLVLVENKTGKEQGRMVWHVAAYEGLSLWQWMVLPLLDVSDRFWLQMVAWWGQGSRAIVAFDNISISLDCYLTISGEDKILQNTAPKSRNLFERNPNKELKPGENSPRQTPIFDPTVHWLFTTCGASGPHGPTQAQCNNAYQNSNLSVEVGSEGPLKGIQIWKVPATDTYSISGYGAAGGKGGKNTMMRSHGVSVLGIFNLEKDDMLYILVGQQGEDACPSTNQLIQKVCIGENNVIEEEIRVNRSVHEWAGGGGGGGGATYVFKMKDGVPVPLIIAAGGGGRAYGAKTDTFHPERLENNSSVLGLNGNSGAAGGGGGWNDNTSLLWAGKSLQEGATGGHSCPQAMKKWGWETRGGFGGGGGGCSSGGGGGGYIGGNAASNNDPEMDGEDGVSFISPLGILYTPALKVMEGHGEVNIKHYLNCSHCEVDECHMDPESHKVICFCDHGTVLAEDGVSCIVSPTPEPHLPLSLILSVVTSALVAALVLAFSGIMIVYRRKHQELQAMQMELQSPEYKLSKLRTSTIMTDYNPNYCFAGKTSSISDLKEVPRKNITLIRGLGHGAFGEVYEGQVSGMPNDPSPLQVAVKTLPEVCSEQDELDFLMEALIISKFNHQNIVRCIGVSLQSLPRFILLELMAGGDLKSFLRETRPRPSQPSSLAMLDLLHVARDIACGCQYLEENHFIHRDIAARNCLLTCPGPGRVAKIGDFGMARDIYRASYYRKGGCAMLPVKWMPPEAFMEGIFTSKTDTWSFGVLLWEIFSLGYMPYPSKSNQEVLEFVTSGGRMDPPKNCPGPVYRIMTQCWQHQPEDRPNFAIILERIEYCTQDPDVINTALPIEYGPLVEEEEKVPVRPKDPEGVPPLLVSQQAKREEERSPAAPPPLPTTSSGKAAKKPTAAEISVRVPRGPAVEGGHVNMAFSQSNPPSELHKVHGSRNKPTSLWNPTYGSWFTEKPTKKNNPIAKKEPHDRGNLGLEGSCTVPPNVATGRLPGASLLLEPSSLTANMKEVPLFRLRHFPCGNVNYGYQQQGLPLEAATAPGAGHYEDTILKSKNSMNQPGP

[11] = molecular target: Tyrosine-protein kinase BTK (Homo sapiens, UniProt Q06187); assay: Binding affinity to BTK (unknown origin) assessed as dissociation constant
Chain of Tyrosine-protein kinase BTK (Q06187 whole entry): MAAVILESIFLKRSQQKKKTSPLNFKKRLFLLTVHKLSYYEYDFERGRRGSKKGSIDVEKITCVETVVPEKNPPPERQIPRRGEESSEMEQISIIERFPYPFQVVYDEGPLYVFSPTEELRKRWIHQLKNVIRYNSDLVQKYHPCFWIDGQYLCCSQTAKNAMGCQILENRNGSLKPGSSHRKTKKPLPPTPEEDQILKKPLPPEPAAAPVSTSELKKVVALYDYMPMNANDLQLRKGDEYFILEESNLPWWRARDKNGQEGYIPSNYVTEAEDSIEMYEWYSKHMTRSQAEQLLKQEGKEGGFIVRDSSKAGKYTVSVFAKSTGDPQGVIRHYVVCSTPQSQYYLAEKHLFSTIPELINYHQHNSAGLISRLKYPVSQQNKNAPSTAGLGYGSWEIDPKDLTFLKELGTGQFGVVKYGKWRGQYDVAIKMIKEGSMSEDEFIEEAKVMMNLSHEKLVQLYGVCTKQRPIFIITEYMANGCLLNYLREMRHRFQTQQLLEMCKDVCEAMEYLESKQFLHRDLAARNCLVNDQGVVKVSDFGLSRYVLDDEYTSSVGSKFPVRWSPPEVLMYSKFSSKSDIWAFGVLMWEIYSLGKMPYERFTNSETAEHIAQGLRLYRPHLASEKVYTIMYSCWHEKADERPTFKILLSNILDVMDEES

[12] = molecular target: Cyclin-G-associated kinase (Homo sapiens, UniProt O14976); assay: Binding affinity to GAK (unknown origin) assessed as dissociation constant
Focal adhesion kinase 1 = Focal adhesion kinase 1 (Homo sapiens, UniProt Q05397); assay: Binding affinity to FAK (unknown origin) assessed as dissociation constant
[13] = molecular target: NUAK family SNF1-like kinase 2 (Homo sapiens, UniProt Q9H093); assay: Binding affinity to SNARK (unknown origin) assessed as dissociation constant
[14] = molecular target: Cytoplasmic tyrosine-protein kinase BMX (Homo sapiens) (UniProt P51813); assay: Binding affinity to BMX (unknown origin)
Chain of Cytoplasmic tyrosine-protein kinase BMX (Homo sapiens) (P51813 whole entry): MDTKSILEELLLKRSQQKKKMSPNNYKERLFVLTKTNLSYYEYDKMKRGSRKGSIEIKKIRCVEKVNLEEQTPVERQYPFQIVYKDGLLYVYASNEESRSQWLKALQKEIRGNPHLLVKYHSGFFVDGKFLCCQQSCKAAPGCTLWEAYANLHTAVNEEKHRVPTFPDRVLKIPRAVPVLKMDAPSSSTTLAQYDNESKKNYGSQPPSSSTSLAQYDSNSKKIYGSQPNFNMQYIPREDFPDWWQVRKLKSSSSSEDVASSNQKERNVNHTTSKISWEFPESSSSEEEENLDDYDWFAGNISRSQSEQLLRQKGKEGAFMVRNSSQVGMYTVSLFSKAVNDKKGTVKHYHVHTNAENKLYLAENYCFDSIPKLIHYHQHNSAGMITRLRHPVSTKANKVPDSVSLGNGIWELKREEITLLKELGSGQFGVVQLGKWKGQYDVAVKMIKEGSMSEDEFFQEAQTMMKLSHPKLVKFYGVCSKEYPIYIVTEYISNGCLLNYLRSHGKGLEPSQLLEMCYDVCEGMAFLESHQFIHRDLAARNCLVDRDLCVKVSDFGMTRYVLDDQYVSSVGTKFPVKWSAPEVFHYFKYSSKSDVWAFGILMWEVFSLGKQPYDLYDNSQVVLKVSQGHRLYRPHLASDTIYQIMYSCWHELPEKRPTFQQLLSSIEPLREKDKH

[15] = C0 in mouse at 1 mg/kg, iv administered as single dose; assay type: ADME, organism-based; conditions: in vivo
[16] = Half-life in mouse at 1 mg/kg, iv administered as single dose; assay type: ADME, organism-based; conditions: in vivo
[17] = Volume of distribution at steady state in mouse at 1 mg/kg, iv administered as single dose; assay type: ADME, organism-based; conditions: in vivo, read-out: Vdss
[18] = MRT in mouse at 10 mg/kg, po administered as single dose; assay type: ADME, organism-based; conditions: in vivo
[19] = Drug concentration in mouse plasma at 1 mg/kg, iv administered as single dose and measured after 0.25 hrs; assay type: ADME, organism-based
[20] = Drug concentration in mouse plasma at 10 mg/kg, po administered as single dose and measured after 0.25 hrs; assay type: ADME, organism-based
[21] = Drug concentration in mouse plasma at 10 mg/kg, po administered as single dose and measured after 24 hrs; assay type: ADME, organism-based
[22] = Toxicity in mouse harboring EGFR del E746_A750/T790M mutant assessed as effect on body weight at 25 mg/kg administered via gavage for 2 weeks; assay type: organism-based; conditions: in vivo, po, 336 h
Method in brief: (§1)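 Inducible bitransgenic tumor mice gavaged daily, 25 mg/kg, vehicle NMP (10% 1-methyl-2-pyrrolidinone, 90% PEG-300), compared against vehicle-treated mice; weight, serum creatine and total white blood cell count monitored during the study.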

[23] = Toxicity in mouse harboring EGFR del E746_A750/T790M mutant assessed as effect on serum creatine level at 25 mg/kg administered via gavage for 2 weeks; assay type: organism-based; conditions: in vivo, po, 336 h
Method in brief: as §1

Mus musculus [24] = assay: In vivo inhibition of ERK1/2 phosphorylation in transgenic mouse harboring EGFR del E746_A750/T790M mutant at 2.5 to 25 mg/kg administered as two doses separated by 16 hours by immunoblot analysis; assay type: functional, organism-based; conditions: dose 2.5-25 mg/kg
Method in brief: (§2)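 Transgenic mice gavaged with compound in 10% 1-methyl-2-pyrrolidinone:90% PEG-300 vehicle; phosphorylation assessed in tissue by immunoblotting per standard protocols.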

Mus musculus [25] = assay: In vivo inhibition of EGFR phosphorylation in transgenic mouse harboring EGFR L858R/T790M mutant at 2.5 to 25 mg/kg administered as two doses separated by 16 hours by immunoblot analysis; assay type: functional, organism-based; conditions: dose 2.5-25 mg/kg
Mus musculus [26] = assay: In vivo inhibition of ERK1/2 phosphorylation in transgenic mouse harboring EGFR L858R/T790M mutant at 2.5 to 25 mg/kg administered as two doses separated by 16 hours by immunoblot analysis; assay type: functional, organism-based; conditions: dose 2.5-25 mg/kg
Method in brief: as §2

Mus musculus [27] = assay: In vivo antitumor activity in transgenic mouse harboring EGFR delE746_A750/T790M mutant assessed as decrease in Ki67 positive cells at 25 mg/kg administered via gavage for 2 weeks by immunohistochemical analysis; assay type: functional, organism-based
Method in brief: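 Transgenic EGFR T790M mutant mice were given daily gavage at 25mg/kg in 10% 1-methyl-2-pyrrolidinone:90% PEG-300 vehicle, alongside vehicle-alone controls. Tumor tissue was immunostained by standard protocols, and TUNEL-positive and Ki67-positive cells were counted.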

Mus musculus [28] = assay: In vivo antitumor activity in transgenic mouse harboring EGFR L858R/T790M mutant assessed as tumor regression at 25 mg/kg, administered via gavage for 2 weeks; assay type: functional, organism-based
Method in brief: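 Inducible bitransgenic mice carrying EGFR T790M/L858R or exon19 deletion-T790M were dosed by daily gavage at 25mg/kg. The vehicle was 10% 1-methyl-2-pyrrolidinone:90% PEG-300, and the control group received vehicle alone. Tumor response was followed by MRI scanning.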

Mus musculus [29] = assay: Invivo antitumor activity in transgenic mouse harboring EGFR del19/T790M mutant assessed as increase in fibrosis at 25 mg/kg administered via gavage for 2 weeks by H&E staining based analysis; assay type: functional, organism-based
Method in brief: (§3)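 EGFR-TL (L858R/T790M) or exon19 deletion-T790M (TD) inducible bitransgenic mice dosed by oral gavage daily at 25 mg/kg; vehicle 10% 1-methyl-2-pyrrolidinone:90% PEG-300. Tumors followed by MRI; lung histology by standard protocols.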

Mus musculus [30] = assay: Invivo antitumor activity in transgenic mouse harboring EGFR del19/T790M mutant assessed as remodelling/scarring at 25 mg/kg administered via gavage for 2 weeks by H&E staining based analysis; assay type: functional, organism-based
Method in brief: as §3

Mus musculus [31] = assay: Invivo antitumor activity in transgenic mouse harboring EGFR L858R/T790M mutant assessed as increase in fibrosis at 25 mg/kg administered via gavage for 2 weeks by H&E staining based analysis; assay type: functional, organism-based
Method in brief: as §3

[32] = molecular target: Tyrosine-protein kinase Tec (Homo sapiens) (UniProt P42680); assay: Inhibition of TEC (unknown origin)

## C=CC(=O)Nc1cccc(Oc2nc(Nc3ccc(N4CCN(C)CC4)cc3OC)ncc2Cl)c1
Cells [1]
  IC50: 924 nM
Calu-3
  IC50: 1960 nM
Cells [2]
  IC50: 1510 nM
BaF3 [3]
  IC50: 3 nM
BaF3 [4]
  IC50: 35 nM
BaF3 [5]
  IC50: 619 nM
[6]
  inhibition: Active
[7]
  inhibition: Active
[8]
  inhibition: Active
[9]
  inhibition: Active
[10]
  Kd: 300 nM
[11]
  Kd: 36 nM
[12]
  Kd: 91 nM
Focal adhesion kinase 1
  Kd: 78 nM
[13]
  Kd: 10 nM
[14]
  Activity: inactive
[15]
  C0: 1480 ng/mL
[16]
  half-life: 1.76 h
[17]
  Vd: 1.54 L/kg
[18]
  MRT: 3.98 h
[19]
  concentration at 0.25 h: 627 ng/mL
[20]
  concentration at 0.25 h: 429 ng/mL
[21]
  concentration at 24 h: 0.82 ng/mL
[22]
  Activity: Non-Toxic
[23]
  Activity: Non-Toxic
Mus musculus [24]
  inhibition: Active
Mus musculus [25]
  inhibition: Active
Mus musculus [26]
  inhibition: Active
Mus musculus [27]
  Activity: Active
Mus musculus [28]
  Activity: Active
Mus musculus [29]
  Activity: Active
Mus musculus [30]
  Activity: Active
Mus musculus [31]
  Activity: Active
[32]
  inhibition: Active
